Assay results gathered from unrelated publications.
Lines come from different studies, so protocols differ.
Target: High affinity nerve growth factor receptor (NTRK1, Homo sapiens, UniProt P04629)

Structure (SMILES) | read-out | technique | concentration | remaining binding
C[C@@H]1CCN(c2nccc(-c3cnn4ncccc34)n2)C1 | binding | – | 1 µM | 61%
Cc1nccc(COC(=O)N2C[C@@H]3[C@@H](CNC(=O)c4ccc5[nH]nnc5c4)[C@@H]3C2)n1 | cell-free assay | competition with immobilised ligand | 1 µM | 94%
CNC(=O)[C@@H]1CC[C@@H](n2c(-c3ccc4cnccc4c3)nc3ccc(C(=O)NCc4cccc(C(N)=O)c4)cc32)C1 | binding | competition with immobilised ligand | 1 µM | 92%
Nc1c(C(=O)NCc2ccc(C(=O)NCCCC3CCCCC3)cc2)cnn1-c1ccccc1 | cell-free assay | competition with immobilised ligand | 0.1 µM | 100%
c1cnn2ncc(-c3ccnc(N4CCC45COC5)n3)c2c1 | binding | – | 1 µM | 53%
O=C(NCCCN1CCOCC1)c1ccc(Nc2nccc(-c3cc4ccccc4s3)n2)cc1 | binding | competition with immobilised ligand | 1 µM | 19%
Cc1cc(-n2nc(Cc3cc(F)cc(C(F)(F)F)c3)nc2C)ccc1C(N)=O | cell-free assay | competition with immobilised ligand | 1 µM | 97%
O=C(NCC1CCOCC1)c1n[nH]cc1NC(=O)c1c(F)cccc1F | binding | competition with immobilised ligand | 1 µM | 100%
CN(c1ccnc(CNc2nc(Nc3ccc4c(c3)CC(=O)N4)ncc2C(F)(F)F)n1)S(C)(=O)=O | cell-free assay | competition with immobilised ligand | 1 µM | 10%
FC(F)(F)Oc1cccc(-c2cnc3ccc(-c4ccncc4)nn23)c1 | cell-free assay | competition with immobilised ligand | 5 µM | 1.9%
CN1CCN(c2ccc(Nc3nccc(-c4ccccc4)n3)cc2C(F)(F)F)CC1 | binding | – | 10 µM | 9.2%
N#Cc1ccccc1CSc1nnc2c(n1)[nH]c1ccccc12 | binding | competition with immobilised ligand | 10 µM | 98%
COc1ccnn2ncc(-c3ccnc(N(C)C)n3)c12 | binding | – | 1 µM | 79%
CN(C(=O)c1ccccc1)c1cc(N(C)c2ccc3c(c2)CCc2ccc(C(=O)NCCN4CCOCC4)cc2C3=O)ccc1F | cell-free assay | competition with immobilised ligand | 1 µM | 79%
O=C(c1ccc(Nc2ncc(Cl)c(-c3cc4ccccc4s3)n2)cc1)N1CCC(N2CCCC2)CC1 | binding | competition with immobilised ligand | 1 µM | 1.4%
CC1CCCN1c1nccc(-c2cnn3ncccc23)n1 (stereo not shown) | binding | – | 1 µM | 87%
